Experimental data published in ChEMBL document CHEMBL3792296, “Synthesis and antiproliferative activity of 9-benzylamino-6-chloro-2-methoxy-acridine derivatives as potent DNA-binding ligands and topoisomerase II inhibitors” (Eur J Med Chem, 2016).
Active and inactive are the calls of the source. No cut-off for these calls is given here.

Columns and labels:
[1] = Antiproliferative activity against human HCT116 cells after 48 hrs by MTT assay; type: functional, cell-based; settings: HCT-116, 48 h
Procedure, shortened: (§1)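 MTT assay: cells seeded at 4-8 × 10³ per well, incubated overnight at 37 °C in 5% CO₂, then given fresh medium with graded compound concentrations or equal DMSO for 48 h. MTT (5 mg/mL solution) added for a further 4 h, formazan dissolved in DMSO, absorbance read at 490 nm. Six cancer cell lines tested.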

A549 [2] = assay: Cell cycle arrest in human A549 cells assessed as accumulation at G2/M phase at 5 uM after 36 hrs by propidium iodide staining based flow cytometry (reference value: 7.62%); type: functional
Calf thymus DNA = assay: Binding affinity to calf thymus DNA assessed as hypochromicity change at 10 uM after 5 mins by UV-vis spectrophotometry relative to control; type: nucleic-acid assay; settings: Bos taurus
Procedure, shortened: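 ctDNA at 0-44 µM is added to compound at 10 µM final in Tris-HCl buffer (pH 7.4). UV-vis absorption spectra are recorded after 5 min standing. The binding constant K_b is taken from a plot of absorption data against DNA concentration.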

A549 [3] = assay: Cell cycle arrest in human A549 cells assessed as accumulation at G0/G1 phase at 0.5 uM after 36 hrs by propidium iodide staining based flow cytometry (reference value: 61.65%); type: functional
A549 [4] = assay: Induction of DNA damage in human A549 cells assessed as increase in gamma-H2AX expression at 1 to 2.5 uM after 48 hrs by Western blot analysis; type: cell-based
Procedure, shortened: (§2)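 A549 cells grown to 80% confluency, treated with graded concentrations for 48 h, then lysed in Tris-HCl/NaCl/Triton X-100 buffer with protease inhibitors. 40 µg protein resolved on 12 or 15% SDS-PAGE and blotted to PVDF. Primary antibodies used at 1:1000 for 6-8 h, HRP anti-rabbit at 1:2000 for 2 h, ECL detection, β-actin as loading control.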

A549 [5] = assay: Induction of apoptosis in human A549 cells assessed as increase in expression of cleaved caspase 7 at 1 to 2.5 uM after 48 hrs by Western blot analysis; type: functional, cell-based; procedure, shortened: as §2
[6] = target: DNA topoisomerase 2-alpha (Homo sapiens) (UniProt P11388); assay: Inhibition of human recombinant topoisomerase 2-alpha expressed in Escherichia coli assessed as reduction in enzyme-mediated relaxation of supercoiled pBR322 DNA at 100 uM after 10 to 15 mins by agarose gel electrophoresis
Chain of DNA topoisomerase 2-alpha (Homo sapiens) (P11388 whole entry): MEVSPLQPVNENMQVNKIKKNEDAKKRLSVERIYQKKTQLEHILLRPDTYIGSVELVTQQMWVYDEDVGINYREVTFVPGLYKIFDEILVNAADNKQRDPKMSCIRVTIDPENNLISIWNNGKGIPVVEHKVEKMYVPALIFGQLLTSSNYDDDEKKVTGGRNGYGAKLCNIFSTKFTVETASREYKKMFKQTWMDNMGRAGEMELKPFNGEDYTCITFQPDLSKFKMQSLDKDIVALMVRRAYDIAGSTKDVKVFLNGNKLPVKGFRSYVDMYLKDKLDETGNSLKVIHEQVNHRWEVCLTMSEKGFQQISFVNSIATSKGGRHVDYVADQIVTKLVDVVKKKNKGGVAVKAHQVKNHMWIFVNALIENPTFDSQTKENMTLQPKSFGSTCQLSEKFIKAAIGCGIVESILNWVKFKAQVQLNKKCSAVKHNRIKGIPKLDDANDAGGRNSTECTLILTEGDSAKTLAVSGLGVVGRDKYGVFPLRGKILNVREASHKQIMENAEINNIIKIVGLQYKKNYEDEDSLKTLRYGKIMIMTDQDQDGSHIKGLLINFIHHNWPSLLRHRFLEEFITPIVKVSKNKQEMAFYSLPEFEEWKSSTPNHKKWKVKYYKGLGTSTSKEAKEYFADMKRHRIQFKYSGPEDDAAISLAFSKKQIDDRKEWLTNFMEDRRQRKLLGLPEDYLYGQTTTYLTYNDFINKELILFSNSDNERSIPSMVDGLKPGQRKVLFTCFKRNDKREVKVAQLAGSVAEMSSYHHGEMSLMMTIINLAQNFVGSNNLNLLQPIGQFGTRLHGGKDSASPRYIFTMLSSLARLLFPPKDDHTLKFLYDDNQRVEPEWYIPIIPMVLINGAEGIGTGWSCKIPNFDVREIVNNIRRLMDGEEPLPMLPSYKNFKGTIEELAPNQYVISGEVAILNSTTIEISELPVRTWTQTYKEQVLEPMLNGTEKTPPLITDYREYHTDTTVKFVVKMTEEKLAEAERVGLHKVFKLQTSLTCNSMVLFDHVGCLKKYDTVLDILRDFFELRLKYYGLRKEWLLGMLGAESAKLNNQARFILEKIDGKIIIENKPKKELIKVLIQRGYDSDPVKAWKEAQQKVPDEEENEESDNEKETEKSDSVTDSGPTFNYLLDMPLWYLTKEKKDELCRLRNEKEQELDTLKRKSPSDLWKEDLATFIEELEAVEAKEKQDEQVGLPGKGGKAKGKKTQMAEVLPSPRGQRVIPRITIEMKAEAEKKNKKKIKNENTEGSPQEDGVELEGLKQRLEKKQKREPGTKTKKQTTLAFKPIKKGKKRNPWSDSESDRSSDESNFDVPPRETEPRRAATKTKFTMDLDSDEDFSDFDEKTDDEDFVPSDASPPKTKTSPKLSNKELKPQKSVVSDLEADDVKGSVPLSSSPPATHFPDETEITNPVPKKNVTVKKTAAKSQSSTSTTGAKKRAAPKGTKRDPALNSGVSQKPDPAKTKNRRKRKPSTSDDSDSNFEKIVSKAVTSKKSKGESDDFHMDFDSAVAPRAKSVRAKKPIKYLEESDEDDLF
Procedure, shortened: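 Relaxation of 500 ng supercoiled pBR322 by 1 unit human Topo I or Topo IIα, with or without compound, in 20 µL reaction buffer at 37 °C for 10-15 min. Reactions stopped with loading buffer, run on 0.8% agarose in TAE at 80 V for 30 min. Gels stained with ethidium bromide 2.5 µg/mL and viewed under UV.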

A549 [7] = assay: Induction of apoptosis in human A549 cells assessed as late apoptotic cells at 10 uM after 36 hrs by Annexin V-FITC/propidium iodide staining based FACS analysis (reference value: 0.29%); type: functional
Procedure, shortened: (§3)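 A549 cells seeded at 2 × 10⁵ per well, incubated overnight, then treated at 0, 5 or 10 µM. The legend gives 36 or 48 h; the methods section states 24 h. Annexin V-FITC/PI kit staining followed by flow cytometry. Early and late apoptotic cells expressed as cumulative percentage relative to control.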

A549 [8] = assay: Induction of DNA damage in human A549 cells assessed as tail DNA at 5 uM after 24 hrs by propidium iodide staining based comet assay (reference value: 0.02%); type: cell-based
Procedure, shortened: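 Alkaline comet assay. About 10⁵ A549 cells per well incubated 12 h, then treated 24 h in serum-free medium against a DMSO control. Cells embedded in low-melting agarose, lysed 2 h, alkaline-unwound 0.5 h at 4 °C, electrophoresed at 300 mA for 25 min in the dark. Slides neutralized, PI-stained, 50 random cells scored for % tail DNA.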

A549 [9] = assay: Cell cycle arrest in human A549 cells assessed as accumulation at S phase at 0.5 uM after 36 hrs by propidium iodide staining based flow cytometry (reference value: 30.73%); type: functional
MCF7 = assay: Antiproliferative activity against human MCF7 cells after 48 hrs by MTT assay; type: functional, cell-based; settings: MCF7, 48 h; procedure, shortened: as §1
A549 [10] = assay: Induction of apoptosis in human A549 cells assessed as increase in expression of cleaved caspase 9 at 1 to 2.5 uM after 48 hrs by Western blot analysis; type: functional, cell-based; procedure, shortened: as §2
A549 [11] = assay: Induction of apoptosis in human A549 cells assessed as late apoptotic cells at 10 uM after 48 hrs by Annexin V-FITC/propidium iodide staining based FACS analysis (reference value: 0.62%); type: functional; procedure, shortened: as §3
CCRF-CEM = assay: Antiproliferative activity against human CCRF-CEM cells after 48 hrs by MTT assay; type: functional, cell-based; procedure, shortened: as §1
A549 [12] = assay: Cell cycle arrest in human A549 cells assessed as accumulation at G2/M phase at 0.5 uM after 36 hrs by propidium iodide staining based flow cytometry (reference value: 7.62%); type: functional
A549 [13] = assay: Induction of apoptosis in human A549 cells assessed as early apoptotic cells at 5 uM after 36 hrs by Annexin V-FITC/propidium iodide staining based FACS analysis (reference value: 0.29%); type: functional; procedure, shortened: as §3
A549 [14] = assay: Antiproliferative activity against human A549 cells after 48 hrs by MTT assay; type: functional, cell-based; settings: A549, 48 h; procedure, shortened: as §1
A549 [15] = assay: Cell cycle arrest in human A549 cells assessed as accumulation at G2/M phase at 1 uM after 36 hrs by propidium iodide staining based flow cytometry (reference value: 7.62%); type: functional
HeLa = assay: Antiproliferative activity against human HeLa cells after 48 hrs by MTT assay; type: functional, cell-based; procedure, shortened: as §1
A549 [16] = assay: Cell cycle arrest in human A549 cells assessed as accumulation at G2/M phase after 36 hrs by propidium iodide staining based flow cytometry; type: functional
A549 [17] = assay: Induction of apoptosis in human A549 cells assessed as early apoptotic cells at 10 uM after 48 hrs by Annexin V-FITC/propidium iodide staining based FACS analysis (reference value: 0.94%); type: functional; procedure, shortened: as §3
A549 [18] = assay: Induction of apoptosis in human A549 cells assessed as late apoptotic cells at 5 uM after 36 hrs by Annexin V-FITC/propidium iodide staining based FACS analysis (reference value: 0.29%); type: functional; procedure, shortened: as §3
A549 [19] = assay: Cell cycle arrest in human A549 cells assessed as accumulation at S phase at 1 uM after 36 hrs by propidium iodide staining based flow cytometry (reference value: 30.73%); type: functional
A549 [20] = assay: Cell cycle arrest in human A549 cells assessed as accumulation at S phase at 5 uM after 36 hrs by propidium iodide staining based flow cytometry (reference value: 30.73%); type: functional

Activity (Calf thymus DNA): 60%
inhibition [6]: Active
IC50 (MCF7): 6950 nM
IC50 (CCRF-CEM): 2540 nM
IC50 (A549 [14]): 610 nM
IC50 (HeLa): 1700 nM
SMILES: COc1ccc(CNc2c3ccc(Cl)cc3nc3ccc(OC)cc23)cc1
IC50 [1]: 6320 nM
Activity (A549 [2]): 16.52%
Activity (A549 [3]): 61.48%
Activity (A549 [4]): Active
Activity (A549 [5]): Active
Activity (A549 [7]): 88.13%
Activity (A549 [8]): 52.3%
Activity (A549 [9]): 30.4%
Activity (A549 [10]): Active
Activity (A549 [11]): 82.46%
Activity (A549 [12]): 8.12%
Activity (A549 [13]): 2.14%
Activity (A549 [15]): 9.62%
Activity (A549 [16]): Dose-dependent effect
Activity (A549 [17]): 8.8%
Activity (A549 [18]): 10.47%
Activity (A549 [19]): 29.55%
Activity (A549 [20]): 21.45%
